Published values from different studies.
Lines come from different studies, so protocols differ.
Observed: microbial growth

Compound	organism	test	test system	conditions	MIC
Cc1cc(NS(=O)(=O)c2ccc(N)cc2)no1	Salmonella enterica	–	TYPHIMURIUM	20 h, pH 5.5	1020 µg/mL
O=C1NC(=S)S/C1=C\c1ccc(-c2ccc(N(c3ccccc3)c3ccccc3)cc2)c2ccccc12	Bacillus cereus	broth dilution	ATCC10876	–	1000 µg/mL
C[C@@H](O)[C@H]1C(=O)N2C(C(=O)O)=C(S[C@@H]3CN[C@H](C(=O)N(C)C)C3)[C@H](C)[C@H]12	Salmonella enterica	broth dilution	TYPHIMURIUM	clinical isolate	≤ 0.5 µg/mL
O=C(O)c1cn(C2CC2)c2cc(N3CCNCC3)c(F)cc2c1=O	Bacillus cereus	broth dilution	ATCC10876	–	0.12 µg/mL
CS(=O)(=O)c1ccc([C@@H](O)[C@@H](CF)NC(=O)C(Cl)Cl)cc1	Salmonella enterica	–	F98, TYPHIMURIUM	20 h, pH 5.5	4 µg/mL
O=C(Nc1ncc([N+](=O)[O-])s1)c1ccncc1F	Helicobacter pylori	broth dilution	26695	27 h	3.7 µM
CO/N=C(\C(=O)N[C@@H]1C(=O)N2C(C(=O)O)=C(CSC(=O)c3ccco3)CS[C@H]12)c1csc(N)n1	Salmonella enterica	–	–	20 h, pH 7.2	1 µg/mL
O=C1NC(=S)N/C1=C\c1ccc(-c2ccc(N(c3ccccc3)c3ccccc3)cc2)c2ccccc12	Bacillus cereus	broth dilution	ATCC10876	–	> 1000 µg/mL
CC1(C)S[C@@H]2[C@H](NC(=O)[C@H](N)c3ccccc3)C(=O)N2[C@H]1C(=O)O	Salmonella enterica	–	–	20 h, pH 7	1 µg/mL
C=C[C@@]1(C)C=C2CC[C@@H]3[C@](C)(CCC[C@@]3(C)C(=O)O)[C@H]2CC1	Helicobacter pylori	broth dilution	–	–	31.2 µg/mL
O=C(O)CN1C(=O)/C(=C/c2ccc(-c3ccc(N(c4ccccc4)c4ccccc4)cc3)c3ccccc23)SC1=S	Bacillus cereus	broth dilution	ATCC10876	–	1000 µg/mL
O=C(Nc1ncc([N+](=O)[O-])s1)C1CCCCC1	Helicobacter pylori	broth dilution	26695	27 h	1.2 µM
Oc1ccc(-c2nc(-c3ccc(Oc4ccc(C(F)(F)F)cc4)cc3)no2)cc1	Bacillus cereus	broth dilution	ATCC13061	–	2 µg/mL
O=C(Nc1ncc([N+](=O)[O-])s1)c1cccnc1	Helicobacter pylori	broth dilution	26695	27 h	4 µM
O=c1cc(-c2ccc(O)c(O)c2)oc2cc(O)cc(O)c12	Helicobacter pylori	broth dilution	–	–	3.9 µg/mL
